{"data": "Published values of several laboratories", "target": "Serine/threonine-protein kinase MARK1 (MARK1, Homo sapiens, UniProt Q9P0L2)", "note": "Compare with care: the assays were run in different laboratories."}
{"Structure (SMILES)": "Cc1sc(C(=O)NC2COC2)cc1-n1cc(NC(=O)Nc2c(F)cccc2Cl)cn1", "read-out": "enzyme activity", "mode": "inhibitor", "tested at": "10 µM", "quantity": "remaining activity", "result": "95.3%"}
{"Structure (SMILES)": "CC1=C(C#N)C(c2ccc3c(c2)c(NC(=O)c2ccccc2C)nn3C)C(C#N)=C(C)N1", "read-out": "cell-free assay", "technique": "competition with immobilised ligand", "tested at": "1 µM", "quantity": "remaining binding", "result": "100%"}
{"Structure (SMILES)": "COc1cc2ncnc(Nc3ccc(F)c(Cl)c3)c2cc1OCCCN1CCOCC1", "read-out": "cell-free assay", "tested at": "0.5 µM", "quantity": "remaining signal", "result": "116%"}
{"Structure (SMILES)": "Cc1ncc([N+](=O)[O-])n1C(=NO)c1ccccc1C(F)(F)F", "read-out": "enzyme activity", "mode": "inhibitor", "tested at": "10 µM", "quantity": "inhibition", "result": "34.2%"}
{"Structure (SMILES)": "COc1cc2c(N3CCN(C(=O)Nc4ccc(OC(C)C)cc4)CC3)ncnc2cc1OCCCN1CCCCC1", "read-out": "cell-free assay", "tested at": "0.5 µM", "quantity": "remaining signal", "result": "89.9%"}
{"Structure (SMILES)": "CC(=O)C1=C(C)N(c2cccc(C(F)(F)F)c2)C(=O)N[C@@H]1c1ccc(C#N)nc1", "read-out": "cell-free assay", "technique": "competition with immobilised ligand", "tested at": "1 µM", "quantity": "remaining binding", "result": "100%"}
{"Structure (SMILES)": "CCN(CC)CCNC(=O)c1c(C)[nH]c(/C=C2\\C(=O)Nc3ccc(F)cc32)c1C", "read-out": "enzyme activity", "mode": "inhibitor", "tested at": "0.3 µM", "quantity": "inhibition", "result": "50%"}
{"Structure (SMILES)": "COc1cc2ncnc(Nc3ccc(Oc4ccccc4)cc3C)c2cc1OC", "read-out": "enzyme activity", "mode": "inhibitor", "tested at": "1 µM", "quantity": "inhibition", "result": "8%"}
{"Structure (SMILES)": "CNc1cccc2cc(C(=O)Nc3ccc(C(=O)O)cc3)c(=O)[nH]c12", "read-out": "enzyme activity", "mode": "inhibitor", "tested at": "10 µM", "quantity": "inhibition", "result": "-26%"}
{"Structure (SMILES)": "Cc1nn(CC(F)(F)F)cc1Nc1ncc(Br)c(NCc2ccc(S(N)(=O)=O)cc2)n1", "read-out": "enzyme activity", "mode": "inhibitor", "technique": "radiometric", "tested at": "1 µM", "quantity": "remaining activity", "result": "90%"}
{"Structure (SMILES)": "FC(F)(F)Oc1cccc(-c2cnc3ccc(-c4ccncc4)nn23)c1", "read-out": "enzyme activity", "mode": "inhibitor", "technique": "radiometric", "tested at": "1 µM", "quantity": "activity vs control", "result": "92%"}
{"Structure (SMILES)": "O=S(=O)(NC1CCC(c2cc(F)ccc2F)(S(=O)(=O)c2ccc(Cl)cc2)CC1)C(F)(F)F (centres unmarked)", "read-out": "cell-free assay", "technique": "competition with immobilised ligand", "tested at": "1 µM", "quantity": "remaining binding", "result": "100%"}
{"Structure (SMILES)": "O=C(NCCCNc1nc(Nc2cccc(NC(=O)N3CCCC3)c2)ncc1C1CC1)C1CCC1", "read-out": "enzyme activity", "mode": "inhibitor", "technique": "radiometric", "tested at": "1 µM", "quantity": "remaining activity", "result": "-4%"}
{"Structure (SMILES)": "CCC(=O)N[C@H]1CC[C@@H](C(=O)N(C)c2ccc(-c3nc4ccccc4o3)cc2)C1", "read-out": "cell-free assay", "technique": "competition with immobilised ligand", "tested at": "1 µM", "quantity": "remaining binding", "result": "100%"}
{"Structure (SMILES)": "C=CC(=O)Nc1cc(Nc2nccc(Nc3cc(Cl)c(F)cc3C(C)(C)O)n2)c(OC)cc1N1CC[C@@H](N(C)C)C1", "read-out": "enzyme activity", "mode": "inhibitor", "tested at": "1 µM", "quantity": "inhibition", "result": "4%"}
{"Structure (SMILES)": "O=C(NCCCNc1ccnc(Nc2cccc(NC(=O)N3CCCC3)c2)n1)C1CCC1", "read-out": "enzyme activity", "mode": "inhibitor", "technique": "radiometric", "tested at": "1 µM", "quantity": "remaining activity", "result": "72%"}
{"Structure (SMILES)": "CS(=O)(=O)CCNCc1ccc(-c2ccc3ncnc(Nc4ccc(OCc5cccc(F)c5)c(Cl)c4)c3c2)o1", "read-out": "cell-free assay", "tested at": "0.5 µM", "quantity": "remaining signal", "result": "149%"}
{"Structure (SMILES)": "CNC(=O)c1cc(Oc2ccc(NC(=O)Nc3ccc(Cl)c(C(F)(F)F)c3)cc2)ccn1", "read-out": "enzyme activity", "mode": "inhibitor", "tested at": "0.3 µM", "quantity": "inhibition", "result": "9%"}
{"Structure (SMILES)": "Cc1nn(CC(F)(F)F)cc1Nc1nccc(NCc2ccc(S(N)(=O)=O)cc2)n1", "read-out": "enzyme activity", "mode": "inhibitor", "technique": "radiometric", "tested at": "1 µM", "quantity": "remaining activity", "result": "107%"}
{"Structure (SMILES)": "CCCCN(CCCC)C(=O)CN1C[C@H](c2cc(OC)c3c(c2)OCO3)[C@@H](C(=O)O)[C@@H]1CC(C)(C)CCC", "read-out": "cell-free assay", "technique": "competition with immobilised ligand", "tested at": "1 µM", "quantity": "remaining binding", "result": "96.5%"}
{"Structure (SMILES)": "Cc1ccc(Nc2nccc(N(C)c3ccc4c(C)n(C)nc4c3)n2)cc1S(N)(=O)=O", "read-out": "enzyme activity", "mode": "inhibitor", "tested at": "10 µM", "quantity": "inhibition", "result": "26%"}
{"Structure (SMILES)": "NS(=O)(=O)c1ccc(CNc2nc(Nc3cccc(NC(=O)N4CCCC4)c3)ncc2C2CC2)cc1", "read-out": "enzyme activity", "mode": "inhibitor", "technique": "radiometric", "tested at": "1 µM", "quantity": "remaining activity", "result": "94%"}
{"Structure (SMILES)": "CN(C)c1nccc(-c2cnn3ncccc23)n1", "read-out": "binding", "tested at": "1 µM", "quantity": "remaining binding", "result": "96%"}
{"Structure (SMILES)": "C[C@@H](c1cccc(C#N)c1)n1cc(Cl)cc(C(N)=O)c1=N", "read-out": "cell-free assay", "technique": "competition with immobilised ligand", "tested at": "1 µM", "quantity": "remaining binding", "result": "100%"}
{"Structure (SMILES)": "Cc1ccc(NC(=O)c2ccc(C)c(C(F)(F)F)c2)cc1C#Cc1nn(C2CCC(O)CC2)c2ncnc(N)c12 (centres unmarked)", "read-out": "cell-free assay", "tested at": "10 µM", "quantity": "remaining signal", "result": "94%"}
{"Structure (SMILES)": "COc1cc(-c2cn(C3CCc4ccccc4N(CC(F)(F)F)C3=O)nn2)ccc1-n1ccc(C)n1 (centres unmarked)", "read-out": "cell-free assay", "technique": "competition with immobilised ligand", "tested at": "1 µM", "quantity": "remaining binding", "result": "99%"}
{"Structure (SMILES)": "Cc1nn(CC(F)(F)F)cc1Nc1ncc(C2CC2)c(NCc2ccc(S(N)(=O)=O)cc2)n1", "read-out": "enzyme activity", "mode": "inhibitor", "technique": "radiometric", "tested at": "1 µM", "quantity": "remaining activity", "result": "108%"}
{"Structure (SMILES)": "C[S+]([O-])c1ccc(-c2nc(-c3ccncc3)c(-c3ccc(F)cc3)[nH]2)cc1 (centres unmarked)", "read-out": "cell-free assay", "tested at": "0.5 µM", "quantity": "remaining signal", "result": "105%"}
{"Structure (SMILES)": "O=C(NCCCNc1nc(Nc2cccc(NC(=O)N3CCCC3)c2)ncc1I)c1cccs1", "read-out": "enzyme activity", "mode": "inhibitor", "technique": "radiometric", "tested at": "1 µM", "quantity": "remaining activity", "result": "-5%"}
{"Structure (SMILES)": "O=C(NCc1ncc(C(F)(F)F)cc1Cl)c1ccc2c(c1)C1(CCS(=O)(=O)CC1)[C@H](C1CC1)N2S(=O)(=O)c1ccc(F)cc1", "read-out": "cell-free assay", "technique": "competition with immobilised ligand", "tested at": "1 µM", "quantity": "remaining binding", "result": "100%"}
{"Structure (SMILES)": "Cc1nn(CC(F)(F)F)cc1Nc1ncc(Br)c(NCCc2cnc[nH]2)n1", "read-out": "enzyme activity", "mode": "inhibitor", "technique": "radiometric", "tested at": "1 µM", "quantity": "remaining activity", "result": "49%"}
{"Structure (SMILES)": "CCCS(=O)(=O)Nc1ccc(F)c(C(=O)c2c[nH]c3ncc(-c4ccc(Cl)cc4)cc23)c1F", "read-out": "enzyme activity", "mode": "inhibitor", "tested at": "1 µM", "quantity": "inhibition", "result": "< 10%"}
